In ChEMBL document CHEMBL4177595, “Design and synthesis of a novel series of orally active, selective somatostatin receptor 2 agonists for the treatment of type 2 diabetes” (Bioorg Med Chem, 2017):

How the values were obtained:
[1] = target: Somatostatin receptor type 2 (Homo sapiens, UniProt P30874); assay: Displacement of [125I]somatostatin-14 (Tyr11) from human SSTR2 expressed in CHO dhfr cell membranes after 60 mins by TopCount scintillation counting method
Outline: (§1)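 Membrane fractions were prepared from CHO dhfr- cells stably transfected with each human SSTR subtype, with a high-expressing single colony selected for each. Membranes in 25 mM Tris-HCl pH 7.4 with 0.1% BSA, EDTA and protease inhibitors were incubated with 50 pM [125I]SST-14 (Tyr11) and a range of compound concentrations for 60 min at room temperature. Excess SST-14 defined nonspecific binding. Samples were filtered on PEI-soaked GF/B filters before counting. IC50 came from pseudo-Hill fitting.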

[2] = Lipophilicity, log D of the compound; format: physicochemical; conditions: octanol/water
HepG2 = assay: Induction of phospholipidosis in human HepG2 cells up to 50 uM after 24 hrs by NBD-PE fluorophore-based assay relative to amiodarone; format: cell-based; conditions: hepg2, 24 h
[3] = target: Somatostatin receptor type 1 (Homo sapiens, UniProt P30872); assay: Displacement of [125I]somatostatin-14 (Tyr11) from human SSTR1 expressed in CHO dhfr cell membranes after 60 mins by TopCount scintillation counting method; outline: as §1
[4] = target: Somatostatin receptor type 3 (Homo sapiens, UniProt P32745); assay: Displacement of [125I]somatostatin-14 (Tyr11) from human SSTR3 expressed in CHO dhfr cell membranes after 60 mins by TopCount scintillation counting method; outline: as §1
[5] = target: Somatostatin receptor type 4 (Homo sapiens, UniProt P31391); assay: Displacement of [125I]somatostatin-14 (Tyr11) from human SSTR4 expressed in CHO dhfr cell membranes after 60 mins by TopCount scintillation counting method; outline: as §1
[6] = target: Somatostatin receptor type 5 (Homo sapiens, UniProt P35346); assay: Displacement of [125I]somatostatin-14 (Tyr11) from human SSTR5 expressed in CHO dhfr cell membranes after 60 mins by TopCount scintillation counting method; outline: as §1
[7] = Plasma concentration in Sprague-Dawley rat at 0.3 mg/kg, iv after 5 mins; format: ADME, organism-based
[8] = AUC in Sprague-Dawley rat at 0.3 mg/kg, iv after 1 hr; format: ADME, organism-based; parameters: time < 1 hr, dose 0.3 mg/kg, route intravenous; conditions: in vivo
[9] = MRT in Sprague-Dawley rat at 0.3 mg/kg, iv; format: ADME, organism-based; conditions: in vivo
[10] = Volume of distribution at steady state in Sprague-Dawley rat at 0.3 mg/kg, iv after 1 hr; format: ADME, organism-based; conditions: in vivo, read-out: Vdss
[11] = Total clearance in Sprague-Dawley rat at 0.3 mg/kg, iv after 1 hr; format: ADME, organism-based; conditions: in vivo
[12] = Cmax in Sprague-Dawley rat at 1 mg/kg, po after 1 hr; format: ADME, organism-based; parameters: dose 1 mg/kg, route oral; conditions: in vivo
[13] = AUC in Sprague-Dawley rat at 1 mg/kg, po after 1 hr; format: ADME, organism-based; parameters: time < 1 hr, dose 1 mg/kg, route oral; conditions: in vivo
[14] = MRT in Sprague-Dawley rat at 1 mg/kg, po; format: ADME, organism-based; conditions: in vivo
[15] = Oral bioavailability in Sprague-Dawley rat at 1 mg/kg after 1 hr; format: ADME, organism-based; conditions: in vivo
[16] = Tmax in Sprague-Dawley rat at 1 mg/kg, po after 1 hr; format: ADME, organism-based; conditions: in vivo
Rattus norvegicus [17] = organism: Rattus norvegicus; assay: Inhibition of hypoglycemia-induced glucagon secretion in Sprague-Dawley rat pretreated for 1 hr followed by insulin addition measured after 30 mins post insulin secretion by radioimmunoassay; format: functional
Outline: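 SD rats were given compound orally, then insulin 2 IU/kg s.c. 1 h after dosing. Tail-vein blood was drawn 30 min after insulin, and plasma glucagon was measured by radioimmunoassay. Values are means ± SD (n = 6), compared with vehicle by one-tailed Williams' test. ED50 was derived from the dose-response.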

Rattus norvegicus [18] = organism: Rattus norvegicus; assay: Antidiabetic activity in Wistar rat type 2 diabetic model assessed as inhibition of glucose excursion up to 60 mins by meal tolerance test; format: functional; conditions: 1 h, read-out: MED
Outline: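 Female Wistar fatty rats were fasted overnight and then dosed orally with vehicle or compound, followed by a liquid meal challenge (20 kcal/kg). Plasma glucose was followed over time. The read-out was AUC of delta plasma glucose, and a minimum effective dose was determined.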

Chain of Somatostatin receptor type 2 (P30874 whole entry): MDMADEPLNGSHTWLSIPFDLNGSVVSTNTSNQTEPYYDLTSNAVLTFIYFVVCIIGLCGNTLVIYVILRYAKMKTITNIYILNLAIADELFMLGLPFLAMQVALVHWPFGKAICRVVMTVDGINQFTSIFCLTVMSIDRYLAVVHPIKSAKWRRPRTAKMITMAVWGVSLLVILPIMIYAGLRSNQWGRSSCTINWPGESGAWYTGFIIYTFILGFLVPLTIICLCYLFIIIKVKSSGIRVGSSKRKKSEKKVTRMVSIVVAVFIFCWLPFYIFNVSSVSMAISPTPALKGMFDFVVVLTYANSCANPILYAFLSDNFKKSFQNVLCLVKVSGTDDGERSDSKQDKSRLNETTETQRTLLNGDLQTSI
Chain of Somatostatin receptor type 5 (P35346 whole entry): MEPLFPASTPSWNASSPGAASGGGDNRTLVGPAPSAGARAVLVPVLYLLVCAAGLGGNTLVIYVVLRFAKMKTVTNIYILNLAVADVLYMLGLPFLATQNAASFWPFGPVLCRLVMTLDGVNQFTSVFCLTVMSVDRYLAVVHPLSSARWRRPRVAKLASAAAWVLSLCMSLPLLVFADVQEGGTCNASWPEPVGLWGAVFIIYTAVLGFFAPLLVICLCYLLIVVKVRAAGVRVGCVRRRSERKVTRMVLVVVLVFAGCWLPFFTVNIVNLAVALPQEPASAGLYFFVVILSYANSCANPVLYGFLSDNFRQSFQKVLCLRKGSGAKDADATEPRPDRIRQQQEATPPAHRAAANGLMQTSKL
Chain of Somatostatin receptor type 4 (P31391 whole entry): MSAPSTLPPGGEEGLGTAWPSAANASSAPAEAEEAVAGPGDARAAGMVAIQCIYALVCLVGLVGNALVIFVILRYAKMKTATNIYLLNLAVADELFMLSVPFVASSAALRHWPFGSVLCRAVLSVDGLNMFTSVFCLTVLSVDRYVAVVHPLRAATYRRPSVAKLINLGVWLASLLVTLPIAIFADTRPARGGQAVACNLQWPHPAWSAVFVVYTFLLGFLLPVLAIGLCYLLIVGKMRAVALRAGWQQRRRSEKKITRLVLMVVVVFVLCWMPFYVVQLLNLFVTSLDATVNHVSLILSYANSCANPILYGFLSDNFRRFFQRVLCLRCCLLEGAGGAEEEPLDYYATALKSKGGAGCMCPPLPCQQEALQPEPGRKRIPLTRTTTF
Chain of Somatostatin receptor type 1 (P30872 whole entry): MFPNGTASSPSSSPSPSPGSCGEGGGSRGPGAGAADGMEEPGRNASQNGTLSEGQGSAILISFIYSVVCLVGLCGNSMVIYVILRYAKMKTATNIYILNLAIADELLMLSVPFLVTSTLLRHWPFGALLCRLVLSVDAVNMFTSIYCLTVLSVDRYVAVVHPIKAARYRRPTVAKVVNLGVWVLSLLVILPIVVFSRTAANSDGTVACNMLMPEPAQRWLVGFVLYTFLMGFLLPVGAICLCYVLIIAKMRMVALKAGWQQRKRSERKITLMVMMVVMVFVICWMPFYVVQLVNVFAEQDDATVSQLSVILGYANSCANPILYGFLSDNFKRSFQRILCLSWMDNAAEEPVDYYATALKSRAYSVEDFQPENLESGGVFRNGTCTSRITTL
Chain of Somatostatin receptor type 3 (P32745 whole entry): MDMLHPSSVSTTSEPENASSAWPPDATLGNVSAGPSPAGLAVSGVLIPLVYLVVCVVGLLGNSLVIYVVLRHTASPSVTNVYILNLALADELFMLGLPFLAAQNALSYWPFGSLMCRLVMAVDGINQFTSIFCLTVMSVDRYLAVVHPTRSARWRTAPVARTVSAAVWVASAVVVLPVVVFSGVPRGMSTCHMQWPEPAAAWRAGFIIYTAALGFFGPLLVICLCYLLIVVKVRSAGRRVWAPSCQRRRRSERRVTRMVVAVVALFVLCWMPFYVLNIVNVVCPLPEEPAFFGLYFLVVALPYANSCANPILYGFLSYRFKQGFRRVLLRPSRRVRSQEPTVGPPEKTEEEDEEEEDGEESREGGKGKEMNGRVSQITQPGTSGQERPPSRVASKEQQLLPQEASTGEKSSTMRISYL

Structure (SMILES)	IC50 [1] [nM]	logD [2]	Activity (HepG2) [%]	further results
CCOc1ccc(CN(C)C)cc1NC(=O)[C@H](NC(=O)N1CCC(C(=O)c2nccs2)CC1)[C@@H](C)c1c[nH]c2ccccc12	2	1.35	74	–
CC(=O)c1ccc(CN(C)C)cc1NC(=O)[C@H](NC(=O)N1CCN(C(=O)C2CCC2)CC1)[C@@H](C)c1c[nH]c2ccccc12	1.8	1.04	46	–
CCOc1ccc(CN(C)C)cc1NC(=O)[C@H](NC(=O)N1CCC(C(=O)c2ccccn2)CC1)[C@@H](C)c1c[nH]c2ccccc12	2.6	1.57	81	–
CCOc1ccc(CN(C)C)cc1NC(=O)[C@H](NC(=O)N1CCC(C(=O)CC(C)C)CC1)[C@@H](C)c1c[nH]c2ccccc12	0.89	2.01	76	–
CCOc1ccc(CN(C)C)cc1NC(=O)[C@H](NC(=O)N1CCC(C(=O)C(C)C)CC1)[C@@H](C)c1c[nH]c2ccccc12	1.1	1.5	63	–
CCOc1ccc(CN(C)C)cc1NC(=O)[C@H](NC(=O)N1CCN(C(=O)C2CCC2)CC1)[C@@H](C)c1c[nH]c2ccccc12	2.1	0.73	32	–
CCCCc1oc2ccccc2c1C(=O)c1cc(I)c(OCCN(CC)CC)c(I)c1 [AMIODARONE]	–	–	100	–
CCOc1ccc(CN(C)C)cc1NC(=O)[C@H](NC(=O)N1CCC(C(=O)c2ccco2)CC1)[C@@H](C)c1c[nH]c2ccccc12	2.3	1.14	54	–
CC(=O)c1ccc(CN(C)C)cc1NC(=O)[C@H](NC(=O)N1CCC(C(=O)C(C)C)CC1)[C@@H](C)c1c[nH]c2ccccc12	2	1.44	58	–
CCOc1ccc(CN(C)C)cc1NC(=O)[C@H](NC(=O)N1CCN(C(=O)C(C)(C)C)CC1)[C@@H](C)c1c[nH]c2ccccc12	2.3	1.09	38	–
CC(=O)c1ccc(CN(C)C)cc1NC(=O)[C@H](NC(=O)N1CCC(C(=O)c2cccs2)CC1)[C@@H](C)c1c[nH]c2ccccc12	0.68	1.84	91	–
C[C@@H](c1c[nH]c2ccccc12)[C@@H](NC(=O)N1CCN(C(=O)C(C)(C)C)CC1)C(=O)Nc1cc(CN(C)C)ccc1OC(F)(F)F	2.8	2.18	48	–
CC(=O)c1ccc(CN(C)C)cc1NC(=O)[C@H](NC(=O)N1CCN(C(=O)C(C)(C)C)CC1)[C@@H](C)c1c[nH]c2ccccc12	0.98	0.68	36	–
CC(=O)c1ccc(CN(C)C)cc1NC(=O)[C@H](NC(=O)N1CCC(C(=O)C2CCC2)CC1)[C@@H](C)c1c[nH]c2ccccc12	0.69	1.5	84	–

Second part, led by results:

IC50 [1] [nM]	logD [2]	Structure (SMILES)	Activity (HepG2) [%]	further results
0.53	2.73	C[C@@H](c1c[nH]c2ccccc12)[C@@H](NC(=O)N1CCN(c2ccc(F)cc2)C(=O)C1)C(=O)Nc1cc(CN(C)C)ccc1OC(F)(F)F	50	–
0.2	1.86	CCOc1ccc(CN(C)C)cc1NC(=O)[C@H](NC(=O)N1CCN(c2ccc(F)cc2C)C(=O)C1)[C@@H](C)c1c[nH]c2ccccc12	47	–
0.24	1.81	CC(=O)c1ccc(CN(C)C)cc1NC(=O)[C@H](NC(=O)N1CCN(c2ccc(F)cc2C)C(=O)C1)[C@@H](C)c1c[nH]c2ccccc12	30	–
0.17 to 0.27	2.95	Cc1cc(F)ccc1N1CCN(C(=O)N[C@@H](C(=O)Nc2cc(CN(C)C)ccc2OC(F)(F)F)[C@@H](C)c2c[nH]c3ccccc23)CC1=O	58	IC50 [3]: 5100 nM; IC50 [4]: 360 nM; IC50 [5]: 100 nM; IC50 [6]: 1700 nM; concentration at 5 min [7]: 194 ng/mL; AUC at 1 h [8]: 119 ng·h/mL; MRT [9]: 2.57 h; Vd [10]: 6.63 L/kg; clearance [11]: 43.5 mL/min/kg; Cmax [12]: 10.3 ng/mL; AUC at 1 h [13]: 22.9 ng·h/mL; MRT [14]: 5.69 h; bioavailability [15]: 5.8%; Tmax [16]: 0.83 h; ED50 (Rattus norvegicus [17]): 1.1 mg/kg; minimal effective dose (Rattus norvegicus [18]): 3 mg/kg
0.2	2.22	CCOc1ccc(CN(C)C)cc1NC(=O)[C@H](NC(=O)N1CCN(c2ccc(F)cc2)CC1)[C@@H](C)c1c[nH]c2ccccc12	99	–
0.6	1.55	CCOc1ccc(CN(C)C)cc1NC(=O)[C@H](NC(=O)N1CCC(C(=O)C2CCC2)CC1)[C@@H](C)c1c[nH]c2ccccc12	75	–
0.31	1.59	CC(=O)c1ccc(CN(C)C)cc1NC(=O)[C@H](NC(=O)N1CCN(c2ccc(F)cc2)C(=O)C1)[C@@H](C)c1c[nH]c2ccccc12	37	–
0.2	1.65	CCOc1ccc(CN(C)C)cc1NC(=O)[C@H](NC(=O)N1CCN(c2ccc(F)cc2)C(=O)C1)[C@@H](C)c1c[nH]c2ccccc12	36	–
0.2	3	CCOc1ccc(CN(C)C)cc1NC(=O)[C@H](NC(=O)N1CCC(c2ccccc2)CC1)[C@@H](C)c1c[nH]c2ccccc12	111	IC50 [6]: > 100 nM
0.58	1.89	CCOc1ccc(CN(C)C)cc1NC(=O)[C@H](NC(=O)N1CCC(C(=O)c2cccs2)CC1)[C@@H](C)c1c[nH]c2ccccc12	98	–
